The values that follow come from ChEMBL document CHEMBL1140539, “Modification of cap group in delta-lactam-based histone deacetylase (HDAC) inhibitors” (Bioorg Med Chem Lett, 2007).

For one assay, the target named is Histone deacetylase. Nature of the assay: Inhibition of HDAC in HeLa cell lysates. In kind it is protein assay, Homo sapiens.
In the next assay the test system is PC-3. The assay can be described thus: Growth inhibition of human PC3 cells by SRB assay. In kind it is functional. (Sulforhodamine B stains cellular protein and so reports cell mass.)
Assay [1] relates to MDA-MB-231. Nature of the assay: Growth inhibition of human MDA-MB-231 cells by SRB assay. The assay is classed as functional.
The next assay has as its system NUGC-3. The assay can be described thus: Growth inhibition of human NUGC3 cells by SRB assay. The assay is classed as functional.
A further assay relates to HCT-15. The assay can be described thus: Growth inhibition of human HCT15 cells by SRB assay. In kind it is functional.
The test system of another assay is ACHN. Nature of the assay: Growth inhibition of human ACHN cells by SRB assay. The assay is classed as functional.
For assay [2], the target named is Histone deacetylase (Homo sapiens) (UniProt Q13547+O15379+Q9UBN7+Q92769+Q9UQL6+Q8WUI4+Q9BY41+Q96DB2+P56524+Q9UKV0+Q969S8). The settings on record: HeLa.
Assay [3] relates to MDA-MB-231. Nature of the assay: Antitumor activity against MDA-MB-231 cells xenografted BALB/c nude mouse assessed as body weight at 30 mg/kg, ip for 15 days. The settings on record: route intraperitoneal. In kind it is functional, Homo sapiens. The gist of the method: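 Nude mice carrying MDA-MB-231 human breast xenografts were dosed once daily by intraperitoneal injection at 30 mg/kg. Dosing began once tumours reached 50–60 mm³.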

In assay [4] the test system is MDA-MB-231. The assay can be described thus: Antitumor activity against MDA-MB-231 cells xenografted BALB/c nude mouse at 30 mg/kg, ip for 15 days. In kind it is functional, Homo sapiens. The settings on record: MDA-MB-231, ip, 360 h, route intraperitoneal.

Take `O=C(CCC1=CCCN(CCc2ccc(-c3ccccc3)cc2)C1=O)NO`: on Histone deacetylase, the IC50 – broadly, the midpoint of a concentration-inhibition curve – is 230 nM. The GI50 (commonly the concentration at which growth is held to half of that of the control) in the assay with PC-3 turned out to be 530 nM; in the assay on MDA-MB-231 [1], 280 nM; with NUGC-3, 1650 nM; in the assay on HCT-15, 1000 nM; with ACHN it was 1180 nM.
At Histone deacetylase, `COc1cccc(CN2CCC=C(CCC(=O)NO)C2=O)c1` gave an IC50 of 1940 nM. In addition, the GI50 was over 10000 nM in the assay on PC-3, 3920 nM in the assay on MDA-MB-231 [1], 9030 nM in the assay on HCT-15 and 7600 nM in the assay on ACHN.
Compound `COc1ccccc1CN1CCC=C(CCC(=O)NO)C1=O` yielded an IC50 against Histone deacetylase of 860 nM. The GI50 with PC-3, with MDA-MB-231 [1], with HCT-15 and in the assay on ACHN was over 10000 nM each time.
`Cc1ccc(CN2CCC=C(CCC(=O)NO)C2=O)cc1`: the IC50 at Histone deacetylase is 2100 nM. Moreover, the GI50 came out at 8100 nM in the assay on PC-3, 1430 nM in the assay with MDA-MB-231 [1], 8510 nM in the assay with HCT-15 and 5000 nM in the assay with ACHN.
Regarding `O=C(CCC1=CCCN(CCCc2ccc3ccccc3c2)C1=O)NO`, the IC50 on Histone deacetylase amounted to 30 nM. In addition, the GI50 in the assay with PC-3 came out at 300 nM; in the assay on MDA-MB-231 [1], 560 nM; with NUGC-3, 790 nM; in the assay with HCT-15 it was 530 nM; in the assay on ACHN, 460 nM.
For `Cc1cccc(CN2CCC=C(CCC(=O)NO)C2=O)c1`, at Histone deacetylase, the IC50 was 1900 nM. Besides, the GI50 in the assay with PC-3 was over 10000 nM; in the assay with MDA-MB-231 [1] it was 8120 nM; with HCT-15 it was over 10000 nM; with ACHN, 4380 nM.
`Cc1ccccc1CN1CCC=C(CCC(=O)NO)C1=O` yielded an IC50 against Histone deacetylase of 2970 nM. Further, the GI50 with PC-3 is over 10000 nM; in the assay on MDA-MB-231 [1], 4920 nM; with HCT-15, over 10000 nM; with ACHN it was over 10000 nM.
Regarding `O=C(CCC1=CCCN(CCCc2ccc(-c3ccccc3)cc2)C1=O)NO`, the IC50 on Histone deacetylase was 270 nM. The GI50 in the assay with PC-3 was determined as 3230 nM; with MDA-MB-231 [1], 1040 nM; in the assay on NUGC-3 it was 3700 nM; in the assay on HCT-15, 3190 nM; in the assay on ACHN, 2490 nM.
`O=C(CCC1=CCCN(Cc2ccc([N+](=O)[O-])cc2)C1=O)NO` registered an IC50 at Histone deacetylase of 230 nM. The GI50 is 3010 nM in the assay with PC-3; 470 nM in the assay with MDA-MB-231 [1]; 1110 nM with NUGC-3; over 10000 nM in the assay with HCT-15; 5210 nM in the assay on ACHN.
With `O=C(CCC1=CCCN(CCCCc2cccc3ccccc23)C1=O)NO`, the IC50 at Histone deacetylase came to 110 nM. Besides, the GI50 with PC-3 was found to be 1690 nM; in the assay with MDA-MB-231 [1] it was 1470 nM; in the assay with NUGC-3, 2010 nM; in the assay on HCT-15, 1670 nM; with ACHN, 1820 nM.
With `COc1ccc(CN2CCC=C(CCC(=O)NO)C2=O)cc1`, at Histone deacetylase, the IC50 was determined as 440 nM. Moreover, the GI50 worked out at 7080 nM in the assay on PC-3, 3860 nM with MDA-MB-231 [1], 6890 nM in the assay on HCT-15 and 1670 nM with ACHN.
The compound `O=C(CCC1=CCCN(CCc2cccc3ccccc23)C1=O)NO` showed an IC50 against Histone deacetylase of 320 nM. In addition, the GI50 with PC-3 turned out to be 2580 nM; in the assay with MDA-MB-231 [1] it was 2530 nM; in the assay with NUGC-3, 3260 nM; in the assay with HCT-15 it was 5430 nM; with ACHN, 6620 nM.
For `O=C(CCC1=CCCN(Cc2ccc(Br)cc2)C1=O)NO`, the half-inhibitory concentration (IC50) against Histone deacetylase came out at 450 nM. The GI50 with PC-3 stood at 3150 nM; in the assay with MDA-MB-231 [1], 1630 nM; in the assay on HCT-15, 1720 nM; with ACHN it was 2480 nM.
In the case of `O=C(CCC1=CCCN(Cc2ccc(F)cc2)C1=O)NO`, the IC50 at Histone deacetylase turned out to be 560 nM. For the same compound, the GI50 with HCT-15 came out at 9960 nM.
On to `CC(=O)Nc1ccc(CN2CCC=C(CCC(=O)NO)C2=O)cc1`, for which, on Histone deacetylase, the IC50 was found to be 820 nM. The compound also yielded a GI50 with PC-3 of over 10000 nM.
`O=C(CCC1=CCCN(Cc2ccc3ccccc3c2)C1=O)NO`: the IC50 in assay [2] was over 10000 nM.
The compound `O=C(CCCCCCC(=O)Nc1ccccc1)NO` [VORINOSTAT] yielded a GI50 in the assay on ACHN of 2220 nM. Besides, in the assay with MDA-MB-231 [3], the Activity is recorded as 100%.
`Cc1ccc(S(=O)(=O)Nc2ccc(CN3CCC=C(CCC(=O)NO)C3=O)cc2)cc1` came in with an IC50 against Histone deacetylase of 590 nM. Besides, the GI50 in the assay with PC-3 is 1800 nM; with MDA-MB-231 [1] it was 560 nM; in the assay on HCT-15 it was over 10000 nM; in the assay on ACHN, 370 nM.
Consider `O=C(CCC1=CCCN(CCCCc2ccc(-c3ccccc3)cc2)C1=O)NO`, for which the IC50 on Histone deacetylase was determined as 200 nM. Further, the GI50 with PC-3 amounted to 2950 nM; in the assay with MDA-MB-231 [1], 1280 nM; in the assay with NUGC-3, 4200 nM; with HCT-15, 4560 nM; in the assay on ACHN, 2670 nM.
Consider `O=C(CCC1=CCCN(CCc2ccc3ccccc3c2)C1=O)NO`, for which the IC50 at Histone deacetylase was 37 nM. Besides, the GI50 in the assay on PC-3 is 610 nM; in the assay on MDA-MB-231 [1], 280 nM; in the assay on NUGC-3 it was 370 nM; with HCT-15, 1160 nM; in the assay on ACHN it was 1180 nM. Moreover, the inhibition in vivo – broadly, the drop in the measured response relative to a control, in per cent – at 30 mg/kg in the assay with MDA-MB-231 [4] turned out to be 51%. Moreover, the Activity with MDA-MB-231 [3] amounted to 94%.
Compound `O=C(CCC1=CCCN(Cc2ccc(NC(=O)c3ccccc3)cc2)C1=O)NO` showed an IC50 against Histone deacetylase of 510 nM. Moreover, the GI50 with PC-3 was over 10000 nM; in the assay on MDA-MB-231 [1] it was 6030 nM; with NUGC-3 it was over 10000 nM; with HCT-15, over 10000 nM; in the assay with ACHN, over 10000 nM.
